Measurements reported in ChEMBL document CHEMBL1140739, “Modulation of cellular apoptosis with apoptotic protease-activating factor 1 (Apaf-1) inhibitors” (2008).
The source made the active and inactive calls. No cut-off for these calls is given here. Starred links: 1 amine or outer side, 2 acyl side, 3 side chain; linkers in the order of their positions; H or OH if unused. Non-standard residues stand in square brackets, D forms with d. Residues, ends and D or L forms follow the SMILES beside them. N(2,4-Cl2-phenethyl)Gly = O=C(O)CNCCc1ccc(Cl)cc1Cl; X1 = O=C(CN(CCC(c1ccccc1)c1ccccc1)[*:1])[*:2]

What was measured:
SAOS-2 [1] = test: Antiapoptotic activity against human Saos2 cells assessed as cell recovery at 5 uM after 24 hrs by flow cytometry; assay type: functional
SAOS-2 [2] = test: Inhibition of apoptosome activity in human Saos2 cells assessed as inhibition of caspase 3 at 5 uM after 24 hrs by fluorimetric DEVDase assay; assay type: functional; settings: SAOS-2, 24 h
Outline: (§1)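 Apoptosis was induced with doxorubicin in PBS (HeLa 2 µg/mL, 3 × 10⁵ cells/plate; U-2 OS 2.5 µg/mL, 3.5 × 10⁵ cells/plate) or with doxycycline 2 µg/mL (Saos-2, tet-ON Bax, 2 × 10⁵ cells/plate). Compound was added 30 min later at 5 µM, and cells were harvested at 24, 48 or 72 h. Lysis was by PIPES/KCl/EDTA/MgCl₂/DTT buffer with three freeze-thaw cycles. Protein was equalized by BCA, then 20 µM Ac-DEVD-afc was added in PBS with 10% glycerol, 0.1 mM EDTA and 2 mM DTT. Fluorescence was read at 37 °C (ex 400, em 508 nm) as ΔFU/min; mean ± SE, n > 3.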

U-937 [3] = test: Cytotoxicity against human U937 cells after 24 hrs by MTT assay; assay type: functional, cell-based
Outline: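 U937 cells in RPMI 1640 with 10% FCS and 2 mM L-glutamine were seeded at 2.5 × 10³ or 4 × 10³ cells/well and settled for 24 h. Filter-sterilized compounds were added at final 1, 5 and 10 µM (polymer conjugate at 20, 50 and 100 µM drug equivalent) for 19 h. MTT was then added for a further 5 h, giving 24 h total exposure. Formazan was dissolved in DMSO and read at 570 nm; mean ± SE, n > 3.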

U2OS [4] = test: Antiapoptotic activity against human U2OS cells assessed as inhibition of doxorubicin-induced cell death by flow cytometry; assay type: functional, cell-based
SAOS-2 [5] = test: Antiapoptotic activity against human Saos2 cells assessed as inhibition of doxycyclin-induced cell death at 1 uM by flow cytometry; assay type: functional
SAOS-2 [6] = test: Antiapoptotic activity against human Saos2 cells assessed as inhibition of doxycyclin-induced cell death after 24 hrs by flow cytometry; assay type: functional, cell-based
HeLa [7] = test: Inhibition of apoptosome activity in human HeLa cells assessed as inhibition of caspase 3 at 5 uM after 48 hrs by fluorimetric DEVDase assay; assay type: functional; outline: as §1
HeLa [8] = test: Antiapoptotic activity against human HeLa cells assessed as inhibition of doxorubicin-induced cell death after 24 hrs by flow cytometry; assay type: functional, cell-based
U2OS [9] = test: Inhibition of apoptosome activity in human U2OS cells assessed as inhibition of caspase 3 at 5 uM after 48 hrs by fluorimetric DEVDase assay; assay type: functional; outline: as §1
A549 = test: Antiapoptotic activity against human A549 cells assessed as inhibition of doxorubicin-induced cell death after 24 hrs by flow cytometry; assay type: functional, cell-based
U2OS [10] = test: Antiapoptotic activity against human U2OS cells assessed as inhibition of doxorubicin-induced cell death after 24 hrs by flow cytometry; assay type: functional, cell-based
U-937 [11] = test: Antiapoptotic activity against human U937 cells assessed as inhibition of doxorubicin-induced cell death after 24 hrs by flow cytometry; assay type: functional, cell-based
SAOS-2 [12] = test: Inhibition of apoptosome activity in human Saos2 cells assessed as inhibition of caspase 3 after 24 hrs by fluorimetric DEVDase assay; assay type: functional, cell-based

SMILES	Activity (SAOS-2 [1]) [%]	inhibition at 5 µM (SAOS-2 [2]) [%]	further results
CCCCN(CC(N)=O)C(=O)C1CC(=O)N(CCc2ccc(Cl)cc2Cl)CC(=O)N1CCC(c1ccccc1)c1ccccc1 (stereo unspecified)	2	45	
NC(=O)CN(C(=O)C1CC(=O)N(CCc2ccc(Cl)cc2Cl)CC(=O)N1CCC(c1ccccc1)c1ccccc1)C1CC1 (stereo unspecified)	10	16	
NC(=O)CN(CCc1ccc(F)cc1)C(=O)C1CC(=O)N(CCc2ccc(Cl)cc2Cl)CC(=O)N1CCC(c1ccccc1)c1ccccc1 (stereo unspecified)	57	34	
CC(=O)NCCN(CC(N)=O)C(=O)C1CC(=O)N(CCc2ccc(Cl)cc2Cl)CC(=O)N1CCC(c1ccccc1)c1ccccc1 (stereo unspecified)	12	21	
COc1ccccc1CCN(CC(N)=O)C(=O)C1CC(=O)N(CCc2ccc(Cl)cc2Cl)CC(=O)N1CCC(c1ccccc1)c1ccccc1 (stereo unspecified)	41	1	
NC(=O)CN(CCc1ccccc1F)C(=O)C1CC(=O)N(CCc2ccc(Cl)cc2Cl)CC(=O)N1CCC(c1ccccc1)c1ccccc1 (stereo unspecified)	16	51	
NC(=O)CN(CCc1ccc(Cl)cc1)C(=O)C1CC(=O)N(CCc2ccc(Cl)cc2Cl)CC(=O)N1CCC(c1ccccc1)c1ccccc1 (stereo unspecified)	23	2	
CC[C@H](C)[C@H](NC(=O)[C@H](CCCCN)NC(=O)[C@@H](NC(=O)[C@H](CCC(N)=O)NC(=O)[C@@H](N)CCCNC(=N)N)[C@@H](C)CC)C(=O)N[C@@H](Cc1c[nH]c2ccccc12)C(=O)N[C@@H](Cc1ccccc1)C(=O)N[C@@H](CCC(N)=O)C(=O)N[C@@H](CC(N)=O)C(=O)N[C@@H](CCCNC(=N)N)C(=O)N[C@@H](CCCNC(=N)N)C(=O)N[C@@H](CCSC)C(=O)N[C@@H](CCCCN)C(=O)N[C@@H](Cc1c[nH]c2ccccc12)C(=O)N[C@@H](CCCCN)C(=O)N[C@@H](CCCCN)C(=O)NCC(=O)NCC(=O)N(CCc1ccc(Cl)cc1Cl)CC(=O)N(CCC(c1ccccc1)c1ccccc1)CC(=O)N(CCc1ccc(Cl)cc1Cl)CC(N)=O			Activity (U-937 [3]): Toxic
NC(=O)CN(CC1CCCO1)C(=O)C1CC(=O)N(CCc2ccc(Cl)cc2Cl)CC(=O)N1CCC(c1ccccc1)c1ccccc1 (stereo unspecified)	9		
CC(C)C[C@H](NC(=O)[C@H](C)NC(=O)[C@H](CCCCN)NC(=O)[C@@H](NC(=O)[C@@H](N)CS)[C@@H](C)O)C(=O)NCC(=O)N[C@@H](CS)C(=O)NCC(=O)NCC(=O)N[C@@H](Cc1ccc(O)cc1)C(=O)NCC(=O)N[C@@H](CCCNC(=N)N)C(=O)N[C@@H](CCCCN)C(=O)N[C@@H](CCCCN)C(=O)N[C@@H](CCCNC(=N)N)C(=O)N[C@@H](CCCNC(=N)N)C(=O)N[C@@H](CCC(N)=O)C(=O)N[C@@H](CCCNC(=N)N)C(=O)N[C@@H](CCCNC(=N)N)C(=O)N[C@@H](CCCNC(=N)N)C(=O)N(CCc1ccc(Cl)cc1Cl)CC(=O)N(CCC(c1ccccc1)c1ccccc1)CC(=O)N(CCc1ccc(Cl)cc1Cl)CC(N)=O (H-CTKALGCGGYGRKKRRQRRR[N(2,4-Cl2-phenethyl)Gly][X1][N(2,4-Cl2-phenethyl)Gly]-NH2)			Activity (U-937 [3]): Toxic; Activity (U2OS [4]): inactive
NC(=O)CN(CCc1ccc(Cl)cc1Cl)C(=O)C1CC(=O)N(CCc2ccc(Cl)cc2Cl)CC(=O)N1CCC(c1ccccc1)c1ccccc1 (stereo unspecified)	50	53	inhibition at 1 µM (SAOS-2 [5]): 60%; Activity (U-937 [3]): Not toxic; Activity (SAOS-2 [6]): Active; inhibition at 5 µM (HeLa [7]): 60%; Activity (HeLa [8]): Active; inhibition at 5 µM (U2OS [9]): 50%; Activity (U2OS [4]): Active; Activity (A549): Active; Activity (U2OS [10]): Active; Activity (U-937 [11]): Active; Activity (SAOS-2 [12]): Active
